How the values were obtained:
Details in all cases: Bos taurus; call rule not given here
[1] = test system: Oc1cc(O)c2c(c1)O[C@@]1(c3ccc(O)c(O)c3)Oc3cc(O)c4c(c3[C@@H]2[C@H]1O)O[C@H](c1ccc(O)c(O)c1)[C@H](O)C4; assay: (§1) Induction of H2O2-inactivated bovine milk lactoperoxidase pseudo-halogenating activity assessed as increase in hypothiocyanate formation by measuring ratio of Kcat to Km for substrate using thiocyanate as substrate by Lineweaver-Burk plot
Procedure, shortened: (§2)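 Bovine milk LPO, lyophilized (about 80% purity), 5 nM final, in PBS (10 mM, pH 7.4) at 37 °C with 2 mM SCN−, 50 μM TNB and 80 μM H2O2. Compounds from 5 or 10 mM DMSO stocks, final 0.01–500 μM. −OSCN formation followed at 412 nm as TNB conversion to DTNB in a plate reader. KM, Vmax, kcat and specificity constant from Lineweaver–Burk plots. Mean ± SD, n = 3.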

[2] = test system: Oc1cc(O)c2c(c1)O[C@H](c1ccc(O)c(O)c1)[C@H](O)C2; assay: as §1; procedure, shortened: as §2
[3] = test system: O=c1oc2c(O)c(O)cc3c(=O)oc4c(O)c(O)cc1c4c23; assay: as §1; procedure, shortened: as §2
[4] = test system: O=C(O[C@@H]1Cc2c(O)cc(O)cc2O[C@@H]1c1cc(O)c(O)c(O)c1)c1cc(O)c(O)c(O)c1; assay: as §1; procedure, shortened: as §2
[5] = test system: Oc1cc(O)c2c(c1)O[C@H](c1ccc(O)c(O)c1)[C@H](O)[C@H]2c1c(O)cc(O)c2c1O[C@H](c1ccc(O)c(O)c1)[C@H](O)[C@H]2c1c(O)cc(O)c2c1O[C@H](c1ccc(O)c(O)c1)[C@H](O)C2; assay: as §1; procedure, shortened: as §2
[6] = test system: O=C(OC[C@H]1O[C@@H](OC(=O)c2cc(O)c(O)c(O)c2)[C@H](O)[C@@H](OC(=O)c2cc(O)c(O)c(O)c2)[C@@H]1O)c1cc(O)c(O)c(O)c1; assay: as §1; procedure, shortened: as §2
COC(=O)c1cc(O)c(O)c(O)c1 [7] = assay: as §1; procedure, shortened: as §2
[8] = test system: Oc1cc(O)c2c(c1)O[C@H](c1ccc(O)c(O)c1)[C@H](O)[C@H]2c1c(O)cc(O)c2c1O[C@H](c1ccc(O)c(O)c1)[C@H](O)C2; assay: as §1; procedure, shortened: as §2
[9] = test system: O=C(/C=C/c1ccc(O)c(O)c1)O[C@@H]1C[C@](O)(C(=O)O)C[C@@H](O)[C@H]1O; assay: as §1; procedure, shortened: as §2
[10] = test system: Oc1cc(O)c2c(c1)O[C@H](c1cc(O)c(O)c(O)c1)[C@H](O)C2; assay: as §1; procedure, shortened: as §2
O=C(O)c1cc(O)c(O)c(O)c1 [11] = assay: as §1; procedure, shortened: as §2
[12] = test system: O=C1O[C@@H]2[C@@H](OC(=O)c3cc(O)c(O)c(O)c3-c3c1cc(O)c(O)c3O)[C@H](O)O[C@@H]1COC(=O)c3cc(O)c(O)c(O)c3-c3c(O)c(O)c4oc(=O)c5c(c(O)c(O)c6oc(=O)c3c4c65)-c3c(cc(O)c(O)c3O)C(=O)O[C@@H]21; assay: as §1; procedure, shortened: as §2
[13] = test system: Oc1cc(O)c2c(c1)O[C@@]1(c3ccc(O)c(O)c3)Oc3cc(O)c4c(c3[C@@H]2[C@H]1O)O[C@H](c1ccc(O)c(O)c1)[C@H](O)C4; assay: (§3) Induction of H2O2-inactivated bovine milk lactoperoxidase pseudo-halogenating activity assessed as increase in hypothiocyanate formation by measuring substrate Kcat using thiocyanate as substrate by Lineweaver-Burk plot; procedure, shortened: as §2
[14] = test system: Oc1cc(O)c2c(c1)O[C@H](c1ccc(O)c(O)c1)[C@H](O)C2; assay: as §3; procedure, shortened: as §2
[15] = test system: O=c1oc2c(O)c(O)cc3c(=O)oc4c(O)c(O)cc1c4c23; assay: as §3; procedure, shortened: as §2
[16] = test system: O=C(O[C@@H]1Cc2c(O)cc(O)cc2O[C@@H]1c1cc(O)c(O)c(O)c1)c1cc(O)c(O)c(O)c1; assay: as §3; procedure, shortened: as §2
[17] = test system: Oc1cc(O)c2c(c1)O[C@H](c1ccc(O)c(O)c1)[C@H](O)[C@H]2c1c(O)cc(O)c2c1O[C@H](c1ccc(O)c(O)c1)[C@H](O)[C@H]2c1c(O)cc(O)c2c1O[C@H](c1ccc(O)c(O)c1)[C@H](O)C2; assay: as §3; procedure, shortened: as §2
[18] = test system: O=C(OC[C@H]1O[C@@H](OC(=O)c2cc(O)c(O)c(O)c2)[C@H](O)[C@@H](OC(=O)c2cc(O)c(O)c(O)c2)[C@@H]1O)c1cc(O)c(O)c(O)c1; assay: as §3; procedure, shortened: as §2
COC(=O)c1cc(O)c(O)c(O)c1 [19] = assay: as §3; procedure, shortened: as §2
[20] = test system: Oc1cc(O)c2c(c1)O[C@H](c1ccc(O)c(O)c1)[C@H](O)[C@H]2c1c(O)cc(O)c2c1O[C@H](c1ccc(O)c(O)c1)[C@H](O)C2; assay: as §3; procedure, shortened: as §2
[21] = test system: O=C(/C=C/c1ccc(O)c(O)c1)O[C@@H]1C[C@](O)(C(=O)O)C[C@@H](O)[C@H]1O; assay: as §3; procedure, shortened: as §2
[22] = test system: Oc1cc(O)c2c(c1)O[C@H](c1cc(O)c(O)c(O)c1)[C@H](O)C2; assay: as §3; procedure, shortened: as §2
O=C(O)c1cc(O)c(O)c(O)c1 [23] = assay: as §3; procedure, shortened: as §2
[24] = test system: O=C(OC[C@H]1O[C@@H](OC(=O)c2cc(O)c(O)c(O)c2)[C@H](OC(=O)c2cc(O)c(O)c(O)c2)[C@@H](OC(=O)c2cc(O)c(O)c(O)c2)[C@@H]1OC(=O)c1cc(O)c(O)c(O)c1)c1cc(O)c(O)c(O)c1; assay: as §3; procedure, shortened: as §2
[25] = test system: O=C1O[C@@H]2[C@@H](OC(=O)c3cc(O)c(O)c(O)c3-c3c1cc(O)c(O)c3O)[C@H](O)O[C@@H]1COC(=O)c3cc(O)c(O)c(O)c3-c3c(O)c(O)c4oc(=O)c5c(c(O)c(O)c6oc(=O)c3c4c65)-c3c(cc(O)c(O)c3O)C(=O)O[C@@H]21; assay: as §3; procedure, shortened: as §2
[26] = test system: Oc1cc(O)c2c(c1)O[C@@]1(c3ccc(O)c(O)c3)Oc3cc(O)c4c(c3[C@@H]2[C@H]1O)O[C@H](c1ccc(O)c(O)c1)[C@H](O)C4; assay: (§4) Induction of H2O2-inactivated bovine milk lactoperoxidase pseudo-halogenating activity assessed as increase in hypothiocyanate formation by measuring substrate Km using thiocyanate as substrate by Lineweaver-Burk plot; procedure, shortened: as §2
[27] = test system: Oc1cc(O)c2c(c1)O[C@H](c1ccc(O)c(O)c1)[C@H](O)C2; assay: as §4; procedure, shortened: as §2
[28] = test system: O=c1oc2c(O)c(O)cc3c(=O)oc4c(O)c(O)cc1c4c23; assay: as §4; procedure, shortened: as §2
[29] = test system: O=C(O[C@@H]1Cc2c(O)cc(O)cc2O[C@@H]1c1cc(O)c(O)c(O)c1)c1cc(O)c(O)c(O)c1; assay: as §4; procedure, shortened: as §2
[30] = test system: Oc1cc(O)c2c(c1)O[C@H](c1ccc(O)c(O)c1)[C@H](O)[C@H]2c1c(O)cc(O)c2c1O[C@H](c1ccc(O)c(O)c1)[C@H](O)[C@H]2c1c(O)cc(O)c2c1O[C@H](c1ccc(O)c(O)c1)[C@H](O)C2; assay: as §4; procedure, shortened: as §2
[31] = test system: O=C(OC[C@H]1O[C@@H](OC(=O)c2cc(O)c(O)c(O)c2)[C@H](O)[C@@H](OC(=O)c2cc(O)c(O)c(O)c2)[C@@H]1O)c1cc(O)c(O)c(O)c1; assay: as §4; procedure, shortened: as §2
COC(=O)c1cc(O)c(O)c(O)c1 [32] = assay: as §4; procedure, shortened: as §2
[33] = test system: Oc1cc(O)c2c(c1)O[C@H](c1ccc(O)c(O)c1)[C@H](O)[C@H]2c1c(O)cc(O)c2c1O[C@H](c1ccc(O)c(O)c1)[C@H](O)C2; assay: as §4; procedure, shortened: as §2
[34] = test system: O=C(/C=C/c1ccc(O)c(O)c1)O[C@@H]1C[C@](O)(C(=O)O)C[C@@H](O)[C@H]1O; assay: as §4; procedure, shortened: as §2
[35] = test system: Oc1cc(O)c2c(c1)O[C@H](c1cc(O)c(O)c(O)c1)[C@H](O)C2; assay: as §4; procedure, shortened: as §2
O=C(O)c1cc(O)c(O)c(O)c1 [36] = assay: as §4; procedure, shortened: as §2
[37] = test system: O=C(OC[C@H]1O[C@@H](OC(=O)c2cc(O)c(O)c(O)c2)[C@H](OC(=O)c2cc(O)c(O)c(O)c2)[C@@H](OC(=O)c2cc(O)c(O)c(O)c2)[C@@H]1OC(=O)c1cc(O)c(O)c(O)c1)c1cc(O)c(O)c(O)c1; assay: as §4; procedure, shortened: as §2
[38] = test system: O=C1O[C@@H]2[C@@H](OC(=O)c3cc(O)c(O)c(O)c3-c3c1cc(O)c(O)c3O)[C@H](O)O[C@@H]1COC(=O)c3cc(O)c(O)c(O)c3-c3c(O)c(O)c4oc(=O)c5c(c(O)c(O)c6oc(=O)c3c4c65)-c3c(cc(O)c(O)c3O)C(=O)O[C@@H]21; assay: as §4; procedure, shortened: as §2

Substance: Lactoperoxidase (Bos taurus) (from UniProt P80025)
- kcat/Km [1]: 4.74e+06 M⁻¹ s⁻¹
- kcat/Km [2]: 6.84e+07 M⁻¹ s⁻¹
- kcat/Km [3]: 9.83e+07 M⁻¹ s⁻¹
- kcat/Km [4]: 4.38e+07 M⁻¹ s⁻¹
- kcat/Km [5]: 800000 M⁻¹ s⁻¹
- kcat/Km [6]: 5.03e+07 M⁻¹ s⁻¹
- kcat/Km (COC(=O)c1cc(O)c(O)c(O)c1 [7]): 6.47e+07 M⁻¹ s⁻¹
- kcat/Km [8]: 1.21e+07 M⁻¹ s⁻¹
- kcat/Km [9]: 4.81e+07 M⁻¹ s⁻¹
- kcat/Km [10]: 5.37e+07 M⁻¹ s⁻¹
- kcat/Km (O=C(O)c1cc(O)c(O)c(O)c1 [11]): 200000 M⁻¹ s⁻¹
- kcat/Km [12]: 1.1e+06 M⁻¹ s⁻¹
- kcat [13]: 60 s⁻¹
- kcat [14]: 41.4 s⁻¹
- kcat [15]: 29.3 s⁻¹
- kcat [16]: 13.9 s⁻¹
- kcat [17]: 6.43 s⁻¹
- kcat [18]: 63.7 s⁻¹
- kcat (COC(=O)c1cc(O)c(O)c(O)c1 [19]): 80.3 s⁻¹
- kcat [20]: 4.53 s⁻¹
- kcat [21]: 60.6 s⁻¹
- kcat [22]: 13.9 to 43.6 s⁻¹
- kcat (O=C(O)c1cc(O)c(O)c(O)c1 [23]): 30.9 s⁻¹
- kcat [24]: Not Active
- kcat [25]: 11.8 s⁻¹
- Km [26]: 12.7 µM
- Km [27]: 0.61 µM
- Km [28]: 0.3 µM
- Km [29]: 0.32 µM
- Km [30]: 8.41 µM
- Km [31]: 1.37 µM
- Km (COC(=O)c1cc(O)c(O)c(O)c1 [32]): 1.24 µM
- Km [33]: 0.37 µM
- Km [34]: 1.26 µM
- Km [35]: 0.32 to 0.81 µM
- Km (O=C(O)c1cc(O)c(O)c(O)c1 [36]): 177 µM
- Km [37]: Not Active
- Km [38]: 10.6 µM

Reference: ChEMBL document CHEMBL4118024, “Tannins and Tannin-Related Derivatives Enhance the (Pseudo-)Halogenating Activity of Lactoperoxidase” (J Nat Prod, 2017)
